ChEMBL document CHEMBL3259534, “Diterpenoids from Croton laui and their cytotoxic and antimicrobial activities” (J Nat Prod, 2014)
≈ marks a conversion by molar mass, not a printed value.

How the values were obtained:
Candida albicans = test: Antimicrobial activity against Candida albicans ATCC 1600 by agar dilution method; assay type: functional
In short: (§1)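 In vitro antifungal test by agar dilution against a panel of yeasts and dermatophytes. Amphotericin B served as the positive control. Activity is reported as MIC.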

Nannizzia gypsea = test: Antimicrobial activity against Microsporum gypseum ATCC 14683 by agar dilution method; assay type: functional; in short: as §1
Staphylococcus aureus = test: Antimicrobial activity against Staphylococcus aureus ATCC 25923 by microdilution method; assay type: functional
In short: (§2)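 In vitro antibacterial test by microdilution. Strains were drawn from a panel of Gram-positive and Gram-negative bacteria. Ofloxacin was run as the positive control. The read-out is MIC.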

HL-60 = test: Cytotoxicity against human HL60 cells after 72 hrs by MTT assay; assay type: functional, cell-based; settings: HL-60, 72 h
In short: (§3)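 MTT viability assay on HL-60 human premyelocytic leukemia cells and P-388 murine leukemia cells. Adriamycin was included as the positive control.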

Escherichia coli = test: Antimicrobial activity against Escherichia coli ATCC 25922 by microdilution method; assay type: functional; in short: as §2
Shigella flexneri = test: Antimicrobial activity against Shigella flexneri ATCC 12022 by microdilution method; assay type: functional; in short: as §2
Kocuria rhizophila = test: Antimicrobial activity against Micrococcus luteus ATCC 9341 by microdilution method; assay type: functional; in short: as §2
Saccharomyces = test: Antimicrobial activity against Saccharomyces sake ATCC 26421 by agar dilution method; assay type: functional; in short: as §1
Bacillus subtilis = test: Antimicrobial activity against Bacillus subtilis CMCC 63501 by microdilution method; assay type: functional
Trichophyton rubrum = test: Antimicrobial activity against Trichophyton rubrum ATCC 10218 by agar dilution method; assay type: functional; in short: as §1
Pseudomonas aeruginosa = test: Antimicrobial activity against Pseudomonas aeruginosa ATCC 14502 by microdilution method; assay type: functional; in short: as §2
[1] = system: Staphylococcus epidermidis; test: Antimicrobial activity against Staphylococcus epidermidis ATCC 12228 by microdilution method; assay type: functional; in short: as §2
P388 = test: Cytotoxicity against mouse P388 cells after 72 hrs by MTT assay; assay type: functional, cell-based; settings: P388, 72 h; in short: as §3

| SMILES | MIC (Candida albicans) [µM] | MIC (Nannizzia gypsea) [µM] | MIC (Staphylococcus aureus) [µM] | MIC (Escherichia coli) [µM] | MIC (Shigella flexneri) [µM] | MIC (Kocuria rhizophila) [µM] | MIC (Saccharomyces) [µM] | MIC (Bacillus subtilis) [µM] | MIC (Trichophyton rubrum) [µM] | MIC (Pseudomonas aeruginosa) [µM] | MIC [1] [µM] | IC50 (HL-60) [µM] | IC50 (P388) [µM] |
| --- | --- | --- | --- | --- | --- | --- | --- | --- | --- | --- | --- | --- | --- |
| C=C1C[C@H](OC(C)=O)[C@]23C(C(=O)OC)=CCC[C@H]2[C@]12C[C@H](c1ccoc1)O[C@H]2O[C@@H]3O | > 150 | > 150 | > 150 | > 150 | > 150 | > 150 | > 150 | > 150 | > 150 | > 150 | > 150 | ≥ 10 | ≥ 10 |
| C=C1C[C@H](OC(C)=O)[C@]23C(C(=O)OC)=CCC[C@H]2[C@]12C[C@H](c1ccoc1)O[C@H]2O[C@H]3O | > 150 | > 150 | > 150 | > 150 | > 150 | > 150 | > 150 | > 150 | > 150 | > 150 | > 150 | ≥ 10 | ≥ 10 |
| C=C1CC[C@H]2[C@](C)(CO)[C@H](O)CC[C@]2(C)[C@H]1C/C=C(\C)C=O | > 150 | > 150 | > 150 | > 150 | > 150 | > 150 | > 150 | > 150 | > 150 | > 150 | > 150 | ≥ 10 | ≥ 10 |
| C[C@@H]1C(=O)CC[C@H]2[C@@]1(C)CC[C@H]1C(=O)O[C@H](c3ccoc3)C[C@]21C (relative stereo) | > 150 | > 150 | > 150 | > 150 | > 150 | > 150 | > 150 | > 150 | > 150 | > 150 | > 150 | ≥ 10 | ≥ 10 |
| C=C1[C@H](O)CC[C@@H]2[C@@]3(C)C[C@@H](c4ccoc4)OC(=O)[C@@H]3CC[C@@]12C (relative stereo) | > 150 | > 150 | > 150 | > 150 | > 150 | > 150 | > 150 | > 150 | > 150 | > 150 | > 150 | ≥ 10 | ≥ 10 |
| C=C1CC[C@]23C(C(=O)OC)=CCC[C@H]2[C@]12C[C@H](c1ccoc1)O[C@H]2O[C@H]3O (relative stereo) | > 150 | > 150 | > 150 | > 150 | > 150 | > 150 | > 150 | > 150 | > 150 | > 150 | > 150 | ≥ 10 | ≥ 10 |
| C=C1C[C@@H]2OC(=O)C3=CCC[C@H]4[C@]15C[C@H](c1ccoc1)O[C@H]5OC(=O)[C@]324 (relative stereo) | > 150 | > 150 | > 150 | > 150 | > 150 | > 150 | > 150 | > 150 | > 150 | > 150 | > 150 | 9.42 | 7.45 |
| C=C1CC[C@]23C(C(=O)OC)=CCC[C@H]2[C@]12C[C@H](c1ccoc1)O[C@H]2O[C@@H]3O (relative stereo) | > 150 | > 150 | > 150 | > 150 | > 150 | > 150 | > 150 | > 150 | > 150 | > 150 | > 150 | ≥ 10 | ≥ 10 |

Further lines, with some results ahead:

| MIC (Candida albicans) [µM] | MIC (Nannizzia gypsea) [µM] | MIC (Staphylococcus aureus) [µM] | MIC (Escherichia coli) [µM] | MIC (Shigella flexneri) [µM] | MIC (Kocuria rhizophila) [µM] | MIC (Saccharomyces) [µM] | MIC (Bacillus subtilis) [µM] | MIC (Trichophyton rubrum) [µM] | MIC (Pseudomonas aeruginosa) [µM] | MIC [1] [µM] | SMILES | IC50 (HL-60) [µM] | IC50 (P388) [µM] |
| --- | --- | --- | --- | --- | --- | --- | --- | --- | --- | --- | --- | --- | --- |
| > 150 | > 150 | > 150 | > 150 | > 150 | > 150 | > 150 | > 150 | > 150 | > 150 | > 150 | C[C@@H]1CC[C@]2(C)[C@H](CC[C@@H](O)[C@]2(C)O)[C@@]1(C)CCc1ccoc1 | ≥ 10 | ≥ 10 |
| > 150 | > 150 | > 150 | > 150 | > 150 | > 150 | > 150 | > 150 | > 150 | > 150 | > 150 | C/C(=C\CO)[C@@H]1C[C@@H]2[C@@]3(C)CCCC(C)(C)[C@@H]3C[C@H](O)[C@@]2(C)O1 | ≥ 10 | ≥ 10 |
| > 150 | > 150 | > 150 | > 150 | > 150 | > 150 | > 150 | > 150 | > 150 | > 150 | > 150 | C[C@@H]1CC[C@]2(C)[C@H](CC[C@@H](O)[C@]2(C)O)[C@@]1(C)C[C@H](O)c1ccoc1 | ≥ 10 | ≥ 10 |
| > 150 | > 150 | > 150 | > 150 | > 150 | > 150 | > 150 | > 150 | > 150 | > 150 | > 150 | COC(=O)C1=CCC[C@@H]2[C@]13CC[C@H](C)[C@@]21C[C@H](c2ccoc2)O[C@H]1O[C@@H]3O | ≥ 10 | ≥ 10 |
| > 150 | > 150 | > 150 | > 150 | > 150 | > 150 | > 150 | > 150 | > 150 | > 150 | > 150 | COC(=O)C1=CCC[C@@H]2[C@]13CC[C@H](C)[C@@]21C[C@H](c2ccoc2)O[C@H]1O[C@H]3O | ≥ 10 | ≥ 10 |
|  |  | 43.4 (≈ 12.5 µg/mL) |  |  | 43.4 (≈ 12.5 µg/mL) |  | 43.4 (≈ 12.5 µg/mL) |  |  | 43.4 (≈ 12.5 µg/mL) | CC1=CCC[C@@H]2[C@@](C)(CCC3=CCOC3)[C@H](C)CC[C@@]12C (relative stereo) | ≥ 10 | ≥ 10 |
